DENV2 CPE – inhibitors of DENV2 cytopathic effect | DENV2-infected cells, cytopathic effect rescue, plate reader | AID 651640 | 350,000 compounds, 1.7% hits | CPE inhibition, % at 9.99 µM; in the data active = CPE inhibition above about 20%, passing the limit was not always enough; inconclusive = no clear call, values can overlap the other calls; tested in BHK-21 cells;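 also: 0% = median of neutral control wells and 100% = median of positive control wells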
E-sel inducer – E-selectin induction on HUVECs. AID 686992. HUVEC E-selectin immunofluorescence imaging; normalized: neutral wells 0, TNF-alpha wells 100. 260,000 compounds, 0.37% hits. activation, % at 7.58 µM. P16581;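 active = mean E-selectin-positive cell signal at least 10% of the positive control, reached in at least 60% of replicates, without over 20% cell loss; inconclusive = no rule given, readout overlaps actives, possibly toxicity-flagged; inactive = the rest, including those meeting only one limit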
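Material: HUVEC primary endothelial cells; Amount: 3,000 cells per well; Dosing: single concentration; Medium: EGM-2 growth medium on 0.1% gelatin-coated wells; Read-out basis: percent E-selectin-positive cells; Signal: immunofluorescence imaging; Control set: TNF-alpha, DMSO.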
SIRT5 block – blocks human SIRT5 desuccinylation of peptide. Q9NXA8. Purified SirT5, succinyl-peptide AMC, trypsin-coupled fluorescence. inhibition, % at 15 µM. 330,000 compounds, 1.1% hits; in the data active = inhibition above about 15%; inconclusive = no clear call, values can overlap the other calls
ERAP1 inh – blocks human ERAP1 aminopeptidase activity; Q9NZ08; recombinant ERAP1, Leu-AMC fluorescence, 60 min; inhibition, % at 10.7 µM; 340,000 compounds, 0.15% hits; AID 652197;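 active = mean replicate inhibition of at least 30%, or all replicates individually reaching that 30% level; inactive = mean below 30% and not every replicate reaching it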;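 also: 0% = neutral control wells and 100% = L-leucinethiol positive control wells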
PglD inh – PglD (C. jejuni) enzyme inhibition; purified PglD enzyme, DTNB colorimetric CoA detection; inhibition, % at 12.5 µM; 360,000 compounds, 0.098% hits; AID 602405; in the data active = inhibition above about 16%, passing the limit was not always enough; inconclusive = no clear call, values can overlap the other calls
Active calls of the source: *; ? = inconclusive; . = no result given. Shown are actives, neighbours in structure and some others; about 2.5% of the full set was active somewhere.

SMILES	DENV2 CPE	E-sel inducer	SIRT5 block	ERAP1 inh	PglD inh
Cc1ccc(S(=O)(=O)Nc2ccc3c(c2)C(=O)N([C@@H](C)CO)C[C@@H](C)[C@H](CN(C)S(=O)(=O)c2ccc(C)cc2)OCCCC[C@@H](C)O3)cc1	?	-0.1	1.6	-6.0	3.6
O=C(CC1CC1)N1CC2(C1)[C@H](c1ccccc1)[C@@H](CO)N2C(=O)c1cccnc1	-5.2	-0.1	-1.8	0.0	.
CCCNC(=O)N1C[C@@H]2[C@H](c3ccccc31)[C@@H](CO)N2CC1CCCC1	17.6	-0.5	-6.4	1.1	9.8
Cc1ccc(S(=O)(=O)N[C@H]2CC[C@H](CCNC(=O)C3CCOCC3)O[C@@H]2CO)cc1	25.2*	-0.1	-1.2	4.2	3.9
Cc1c(NC(=O)c2cccc(NC(=O)Cc3ccc(Cl)cc3)c2)c(=O)n(-c2ccccc2)n1C	-5.5	6.2	-3.9	-5.2	-5.3
C[C@@H]1CN([C@@H](C)CO)C(=O)c2cc(NC(=O)C3CC3)ccc2O[C@H]1CN(C)Cc1ccc(Oc2ccccc2)cc1	33.0*	.	1.7	-0.6	2.5
O=C(/C=C/c1ccccc1)c1cc(Br)ccc(=O)c1O	.	.	.	.	-1.2
O=C(C[C@@H]1C[C@@H]2c3cc(NC(=O)NC4CCCCC4)ccc3O[C@@H]2[C@@H](CO)O1)NCc1cccnc1	3.4	0.7	2.0	-0.8	53.5*
CC(=O)NC[C@H]1[C@H](c2ccc(-c3ccccc3F)cc2)[C@@H](CO)N1C(=O)C1CC1	81.3*	0.1	1.0	-1.1	-6.0
C[C@@H]1CN([C@H](C)CO)C(=O)c2cc(C#Cc3ccccc3)cnc2O[C@@H]1CN(C)S(=O)(=O)c1ccccc1F	?	0.2	-1.4	7.4	-1.8
C[C@@H]1CN([C@H](C)CO)C(=O)Cc2cc(NC(=O)CCCCCC(=O)Nc3ccccc3N)ccc2O[C@H]1CN(C)Cc1ccc(Cl)c(Cl)c1	-0.1	-0.1	6.9	-2.2	.
O=C(C[C@H]1CC[C@@H]2[C@H](COC[C@@H](O)CN2C(=O)Nc2cccc(F)c2)O1)NCc1ccccc1Cl	-2.1	0.0	2.2	1.2	1.3
CC(=O)NC[C@H]1[C@@H](c2ccc(-c3ccccc3F)cc2)[C@@H](CO)N1C(C)=O	41.4*	-0.1	-3.1	2.7	0.2
C[C@@H]1CN([C@H](C)CO)C(=O)c2cccc(NC(=O)CCCCCC(=O)Nc3ccccc3N)c2O[C@H]1CN(C)Cc1ccc(Cl)c(Cl)c1	2.6	-2.7	15.4*	2.8	.
C[C@H]1CCCCO[C@@H](CN(C)C(=O)Cc2ccccc2)[C@@H](C)CN([C@@H](C)CO)C(=O)c2cc(N(C)C)ccc2O1	.	-0.1	.	.	.
COc1ccc(C#Cc2ccc3c(c2)[C@]2(C(=O)N3)[C@H](C(=O)N3CCc4cc(OC)c(OC)cc4C3)[C@H]3C(=O)O[C@H](c4ccccc4)[C@H](c4ccccc4)N3[C@@H]2c2ccc(OCCO)cc2)cc1	2.2	.	-3.6	3.1	0.7
CCOC(=O)C1CCCN(c2c(NCCc3ccccc3)c(=O)c2=O)C1 (stereo not drawn)	3.4	-0.5	0.1	2.5	1.5
Cc1cccc(NC(=O)NCCN2CCCCC2)c1	-3.4	.	2.0	1.6	-0.3
O=C(NCc1nc2ccccc2[nH]1)C1=C[C@@H](c2coc3ccccc3c2=O)C[C@@H](OCCCCO)O1	82.4*	.	-1.1	-1.9	.
CCCC#Cc1ccc2c(c1)O[C@@H](CN(C)S(=O)(=O)c1cccc(F)c1)[C@@H](C)CN([C@H](C)CO)S2(=O)=O	6.1	-0.2	1.0	0.1	-0.7
C[C@@H]1CN([C@@H](C)CO)C(=O)c2cc(C#CC3CCCCC3)cnc2O[C@H]1CN(C)S(=O)(=O)c1cccc(F)c1	0.6	.	22.3*	-3.0	-0.5
COc1ccc(CN(C)C[C@H]2OCCCC[C@@H](C)Oc3ccc(NC(=O)NC4CCCCC4)cc3C(=O)N([C@H](C)CO)C[C@H]2C)cc1	-8.0	0.2	18.7*	-0.6	-0.2
O=C(Nc1ccc(CN2CCOCC2)cc1)c1ccc(Cl)cc1Cl	-2.6	.	18.0*	3.7	4.9
CCCN1C[C@@H](C)[C@@H](OC)CN(C)C(=O)c2cc(NS(C)(=O)=O)ccc2OC[C@H]1C	.	0.0	.	.	1.8
CC(C)CC#Cc1ccc2c(c1)O[C@@H](CN(C)Cc1ccccc1F)[C@@H](C)CN([C@H](C)CO)S2(=O)=O	14.3	0.5	0.6	-1.4	-0.2
COC(=O)c1cc(OC)c(OC)cc1NC(=O)c1cc(OC)cc(OC)c1	.	.	15.7*	7.1	.
CN1C(=O)c2cc(NS(C)(=O)=O)ccc2OC[C@@H]2O[C@H](CC(=O)NCc3ccc(-c4ccccc4)cc3)CC[C@@H]21	0.5	64.7*	1.4	3.0	6.6
C[C@H]1CN([C@@H](C)CO)C(=O)Cc2cc(NS(=O)(=O)c3ccc(F)cc3)ccc2O[C@@H]1CN(C)Cc1ccc(C(F)(F)F)cc1	3.8	0.1	20.4*	-0.8	1.8

High-throughput results from PubChem BioAssay.
